Assay results: ChEMBL document CHEMBL3352204, “Cytotoxic and Antibacterial Quinone Sesquiterpenes from a Myrothecium Fungus” (J Nat Prod, 2014)
In brackets after ≈: the same amount, converted by molar mass. Activity calls are given as the source filed them. The calls are words filed in the database; no cut-off is given here.

What was measured:
A549 = assay: Cytotoxicity against human A549 cells assessed as inhibition of cell growth after 72 hrs by MTT assay; type: functional, cell-based; details: A549, 72 h
Outline: (§1)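 Cells grown in RPMI-1640 with 10% FBS at 37 °C under 5% CO2, seeded at 5 × 10^4 cells/mL and allowed about 24 h to attach. Medium was replaced and compound in DMSO added at final 0.016–50 μg/mL (5-fold steps), in quadruplicate, for 72 h. MTT was then given for 4 h, formazan dissolved in DMSO and OD read at 570 nm. IC50 obtained by nonlinear logistic regression.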

HeLa = assay: Cytotoxicity against human HeLa cells assessed as inhibition of cell growth after 72 hrs by MTT assay; type: functional, cell-based; outline: as §1
HepG2 = assay: Cytotoxicity against human HepG2 cells assessed as inhibition of cell growth after 72 hrs by MTT assay; type: functional, cell-based; details: HepG2, 72 h; outline: as §1
Staphylococcus aureus = assay: Antibacterial activity against Staphylococcus aureus ATCC 6538 after 7 hrs by Alamar Blue assay; type: functional; details: ATCC 6538, 7 h
Outline: (§2)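 Strains kept in 20% glycerol at −80 °C, grown in MHB 12 h at 37 °C with shaking at 150 rpm, then adjusted to 1 × 10^5 CFU/mL in MHB. Suspension held Alamar Blue (8% v/v) and 2-fold diluted compound in DMSO (4% v/v), final 1.562–100 μg/mL, in triplicate. Incubated 7 h at 37 °C in the dark. MIC is the lowest concentration whose well stays blue.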

Bacillus cereus = assay: Antibacterial activity against Bacillus cereus CMCC 63302 after 7 hrs by Alamar Blue assay; type: functional; details: CMCC 63302, 7 h; outline: as §2
Escherichia coli = assay: Antibacterial activity against Escherichia coli ATCC 8739 after 7 hrs by Alamar Blue assay; type: functional, organism-based; outline: as §2
Salmonella typhimurium = assay: Antibacterial activity against Salmonella typhimurium CMCC 50115 after 7 hrs by Alamar Blue assay; type: functional, organism-based; details: Salmonella enterica subsp. enterica serovar Typhimurium; outline: as §2
Shigella dysenteriae = assay: Antibacterial activity against Shigella dysenteriae CMCC 51252 after 7 hrs by Alamar Blue assay; type: functional, organism-based

| SMILES | IC50 (A549) [µM] | IC50 (HeLa) [µM] | IC50 (HepG2) [µM] | MIC (Staphylococcus aureus) [µg/mL] | MIC (Bacillus cereus) [µg/mL] | MIC (Escherichia coli) | MIC (Salmonella typhimurium) | MIC (Shigella dysenteriae) |
| --- | --- | --- | --- | --- | --- | --- | --- | --- |
| C=C1CC[C@H]2[C@](C)(COC(C)=O)CCC[C@]2(C)[C@H]1C[C@@]12O[C@@H]1[C@@H](O)C(CO)=CC2=O | 18 | 19.6 | 27.8 | 50 (≈ 119 µM) | > 100 | inactive | inactive | inactive |
| C=C1CC[C@H]2[C@](C)(CO)CCC[C@]2(C)[C@H]1C[C@]12O[C@H]1[C@@H](O)C(CO)=C(Cl)C2=O | 8 | 7.9 | 15.2 | 12.5 (≈ 30.4 µM) | 25 (≈ 60.8 µM) | inactive | inactive | inactive |
| C=C1CC[C@H]2[C@](C)(CO)CCC[C@]2(C)[C@H]1C[C@]12O[C@H]1[C@@H](O)C(CO)=CC2=O | 39.8 | 29.3 | 48.5 | 50 (≈ 133 µM) | 100 (≈ 266 µM) | inactive | inactive | inactive |
| CC(C)(O/N=C(\C(=O)N[C@@H]1C(=O)N2C(C(=O)[O-])=C(C[n+]3ccccc3)CS[C@H]12)c1csc(N)n1)C(=O)O [CEFTAZIDIME] |  |  |  | 12.5 (≈ 22.9 µM) |  |  |  |  |
| C[C@@]1(CO)CCC[C@]2(C)[C@H]3C[C@@]45O[C@@H]4C(=O)[C@]4(CO)O[C@@H]4[C@]5(O)CC3=CC[C@@H]12 [HYMENOPSIN B] | 1.3 | 4.5 | 3.2 | > 100 | > 100 | inactive | inactive | inactive |
| COc1cccc2c1C(=O)c1c(O)c3c(c(O)c1C2=O)C[C@@](O)(C(=O)CO)C[C@@H]3O[C@H]1C[C@H](N)[C@H](O)[C@H](C)O1 [DOXORUBICIN] | 0.69 | 0.47 |  |  |  |  |  |  |
| C=C1CC[C@H]2[C@](C)(CO)CCC[C@]2(C)[C@H]1C[C@@]12O[C@@H]1[C@@H](O)C(CO)=CC2=O | 41.5 | 35.9 | 34.2 | 50 (≈ 133 µM) | 100 (≈ 266 µM) | inactive | inactive | inactive |
| NC[C@H]1O[C@H](O[C@H]2[C@H](O)[C@@H](O[C@H]3O[C@H](CO)[C@@H](O)[C@H](N)[C@H]3O)[C@H](N)C[C@@H]2N)[C@H](O)[C@@H](O)[C@@H]1O [KANAMYCIN] |  |  |  |  | 6.25 (≈ 12.9 µM) |  |  |  |
| C=C1CC[C@H]2[C@](C)(COC(C)=O)CCC[C@]2(C)[C@H]1C[C@]12O[C@H]1[C@H](O)C(CO)=CC2=O | 29.4 | 19.2 | 37.8 | 100 (≈ 239 µM) | > 100 | inactive | inactive | inactive |
| C=C1CC[C@H]2[C@](C)(CO)CCC[C@]2(C)[C@H]1CC1=C(O)C(=O)[C@](O)(CO)[C@H](O)[C@H]1O | > 50 | > 50 | > 50 | > 100 | > 100 | inactive | inactive | inactive |
